Reference: ChEMBL document CHEMBL4715923, “Investigation on the Anticancer Activity of Symmetric and Unsymmetric Cyclic Sulfamides” (ACS Med Chem Lett, 2021)
Calls of active or inactive are those of the source. No cut-off for these calls is given here.

How the values were obtained:
[1] = test system: Panel NCI-60 (60 carcinoma cell lines); experiment: Cytotoxicity against human Panel NCI-60 (60 carcinoma cell lines) assessed as reduction in cell growth incubated for 48 hrs by SRB assay; assay type: functional, cell-based
Procedure, shortened: (§1)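 Cells kept in RPMI 1640 with 5% FBS and 2 mM L-glutamine at 37 °C in 5% CO2, periodically tested for Mycoplasma. After plating, cells were held 1 day without drug, and time-zero plates were read. Compounds in DMSO were added at 10^-4 to 10^-8 M (five 10-fold steps), with DMSO-only controls, for 48 h. Cells were then TCA-fixed and stained with sulforhodamine B, and absorbance was read. GI50 was derived from time-zero, control and treated absorbances; LC50 is the mean of two independent experiments.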

RPMI-8226 = experiment: Cytotoxicity against human RPMI-8226 cells assessed as reduction in cell growth incubated for 48 hrs by SRB assay; assay type: functional, cell-based; procedure, shortened: as §1
Coagulation factor X = Coagulation factor X (Homo sapiens, UniProt P00742); experiment: Inhibition of human factor Xa using […] as substrate by chromogenic assay
Coagulation factor X, sequence (P00742 41-179 limits assumed): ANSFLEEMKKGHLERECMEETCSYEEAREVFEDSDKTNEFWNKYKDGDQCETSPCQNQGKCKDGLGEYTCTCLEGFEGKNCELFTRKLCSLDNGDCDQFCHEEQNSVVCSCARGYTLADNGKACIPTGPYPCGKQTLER
Coagulation factor X, sequence (P00742 235-488 limits assumed): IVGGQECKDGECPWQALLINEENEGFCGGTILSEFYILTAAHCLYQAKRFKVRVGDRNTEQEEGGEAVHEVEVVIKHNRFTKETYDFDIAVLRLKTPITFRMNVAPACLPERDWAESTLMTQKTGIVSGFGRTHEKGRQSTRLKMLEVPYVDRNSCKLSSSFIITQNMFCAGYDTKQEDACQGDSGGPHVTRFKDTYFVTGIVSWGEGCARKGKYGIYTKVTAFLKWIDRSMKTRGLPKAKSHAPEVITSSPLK

A549 [2] = experiment: Induction of cell cycle arrest in human A549 cells assessed as increase in subG1 phase accumulation incubated for 48 hrs by PI based flow cytometry; assay type: functional
Procedure, shortened: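 A549 cells were exposed for 48 h, stained with propidium iodide and analysed by flow cytometry for cell cycle distribution and the sub-G1 (dead cell) fraction.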

OVCAR-4 = experiment: Cytotoxicity against human OVCAR-4 cells assessed as reduction in cell growth incubated for 48 hrs by SRB assay; assay type: functional, cell-based; procedure, shortened: as §1
A549 [3] = experiment: Cytotoxicity against human A549 cells assessed as loss of cell morphological changes at 1 uM; assay type: functional, cell-based
Procedure, shortened: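 A549 cells grown overnight were exposed to 1 μM compound or DMSO vehicle, and changes in cell morphology were recorded.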

A549 [4] = experiment: Cytotoxicity against human A549 cells assessed as reduction in cell growth at 10 uM incubated for 36 hrs by MTT assay relative to control; assay type: functional
Procedure, shortened: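 A549 cells were treated with 10 μM compound or DMSO vehicle, and growth inhibition was followed over time, with a 36 h time point.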

A549 [5] = experiment: Induction of cellular senescence in human A549 cells assessed as increase in SA-beta-Gal accumulation in cells at 10 to 50 uM incubated for overnight by microscopic analysis; assay type: functional, cell-based; conditions: dose 10-50 µM
A549 [6] = experiment: Inhibition of cell migration in human A549 cells incubated for 24 hrs by phase contrast microscopy based relative wound healing/cell migration assay to control; assay type: functional; conditions: dose 0-50 µM
Procedure, shortened: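 Scratches were made in A549 monolayers. Cells were then grown in medium containing compound (0–50 μM) or DMSO vehicle, and wound closure was imaged by phase-contrast microscopy.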

A549 [7] = experiment: Inhibition of colony formation in human A549 cells grown under anchorage-independent soft-agar condition incubated for 9 days and subsequent media replenishment for every 3 days by crystal violet staining based light microscopy assay; conditions: dose 10-50 µM, time 9.0 day
HCT-116 = experiment: Cytotoxicity against human HCT-116 cells assessed as reduction in cell growth incubated for 48 hrs by SRB assay; assay type: functional, cell-based; procedure, shortened: as §1
MDA-MB-468 = experiment: Cytotoxicity against human MDA-MB-468 cells assessed as reduction in cell growth incubated for 48 hrs by SRB assay; assay type: functional, cell-based; procedure, shortened: as §1
SF-295 = experiment: Cytotoxicity against human SF-295 cells assessed as reduction in cell growth incubated for 48 hrs by SRB assay; assay type: functional, cell-based; procedure, shortened: as §1
PC-3 = experiment: Cytotoxicity against human PC-3 cells assessed as reduction in cell growth incubated for 48 hrs by SRB assay; assay type: functional, cell-based; procedure, shortened: as §1
A549 [8] = experiment: Induction of apoptosis in human A549 cells assessed as effect on caspase activation; assay type: functional, cell-based

Question: What does the source list for `O=S1(=O)N(Cc2ccccc2)[C@@H](Cc2ccccc2)[C@H](O)[C@H](O)[C@H](Cc2ccccc2)N1Cc1ccccc1`?
Answer: inhibition [1]: Active; inhibition (RPMI-8226): Active

Question: `CC(=N)N1CCC(Oc2ccc3c(c2)C(=O)NS(=O)(=O)N3Cc2ccc3ccc(C(=N)N)cc3c2)CC1` was tested. Which IC50 (Coagulation factor X) did it give?
Answer: Its IC50 is 0.4 nM.

Question: Which results are given for `O=S1(=O)N(Cc2ccccc2)[C@H](Cc2ccccc2)[C@H](O)[C@H](O)[C@@H](Cc2ccccc2)N1Cc1ccccc1`?
Answer: inhibition [1]: Active; inhibition (RPMI-8226): Active

Question: Which Activity (A549 [2]) does the source give for `O=S1(=O)N(Cc2ccccc2)[C@@H](Cc2ccccc2)C=C[C@H](Cc2ccccc2)N1Cc1ccccc1` here?
Answer: The Activity was “Active”.

Question: What about the inhibition (OVCAR-4) of the same molecule?
Answer: The inhibition was “Active”.

Question: And the Activity (A549 [3])?
Answer: Its Activity is “Active”.

Question: And the inhibition at 10 µM (A549 [4])?
Answer: The inhibition at 10 µM was 50%.

Question: And the Activity (A549 [5])?
Answer: The Activity was “Active”.

Question: What about the “inhibition (INH)” value (A549 [6]) of the same molecule?
Answer: The value was 50%.

Question: And the inhibition (A549 [7])?
Answer: Its inhibition is “Dose-dependent effect”.

Question: What about the inhibition (HCT-116) of the same molecule?
Answer: Its inhibition is “Active”.

Question: And the inhibition (MDA-MB-468)?
Answer: Its inhibition is “Active”.

Question: What about the inhibition (SF-295) of the same molecule?
Answer: The inhibition was “Active”.

Question: And the inhibition (PC-3)?
Answer: Its inhibition is “Active”.

Question: What about the Activity (A549 [8]) of the same molecule?
Answer: Its Activity is “inactive”.

Question: What does the source list for `O=S1(=O)N(Cc2ccccc2)[C@@H](Cc2ccccc2)[C@@H]2O[C@@H]2[C@H](Cc2ccccc2)N1Cc1ccccc1`?
Answer: inhibition [1]: Active; inhibition (RPMI-8226): Active
